# Data as given in ChEMBL document CHEMBL1144702, “Synthesis and structure-activity relationship studies on tryprostatin A, an inhibitor of breast cancer resistance protein” (Bioorg Med Chem, 2008).
# The source made the active and inactive calls. The rule behind the calls is not given here.
# How the values were obtained:
# [1] = Antiproliferative activity against mouse tsFT210 cells after 48 hrs by WST-8 assay; type: functional, cell-based; conditions: tsFT210, 48 h
# Method in brief: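 tsFT210 cells (temperature-sensitive cdc2 mutant from mouse mammary carcinoma FM3A), kept in RPMI 1640 with 10% fetal calf serum at 32 °C; exponentially growing cells exposed to compound at 32 °C for 48 h, then WST-8 added for 4 h at 37 °C; absorbance at 450 nm read to estimate cell number; IC50 reported.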
# [2] = system: PC-3; assay: Cytotoxicity against human PC3 cells at 10 uM after 72 hrs by Cell Titer 96 Aqueous Non-Radioactive assay; type: functional; conditions: PC-3, 72 h, read-out: Inhibition
# Method in brief: (§1)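 MCF7, NCI-H520 or PC-3 cells (RPMI-1640, 10% FBS) plated 1 × 10^4/well, 24 h at 37 °C, exposed 72 h to drug at 10 or 100 μM in DMSO or EtOH vehicle (controls usually 0.2%). Survival by MTS/PMS formazan absorbance at 490 nm, plate blank subtracted, as percent of vehicle wells; quadruplicate; etoposide or m-AMSA positive controls.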
# [3] = system: K562; assay: Cytotoxicity against human K562 cells; type: functional
# [4] = system: UO-31; assay: Cytotoxicity against human UO31 cells; type: functional
# [5] = Cytotoxicity against human H520 cells at 10 uM after 72 hrs by Cell Titer 96 Aqueous Non-Radioactive assay; type: functional; conditions: NCI-H520, 72 h, read-out: Inhibition; method in brief: as §1
# [6] = system: SR; assay: Cytotoxicity against human SR cells; type: functional
# [7] = system: DU-145; assay: Cytotoxicity against human DU145 cells; type: functional
# [8] = system: EKVX; assay: Cytotoxicity against human EKVX cells; type: functional
# [9] = system: MCF7; assay: Cytotoxicity against human MCF7 cells after 72 hrs by Cell Titer 96 Aqueous Non-Radioactive assay; type: functional; conditions: MCF7, 72 h
# Method in brief: (§2)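 MCF7, NCI-H520 and PC-3 cells in RPMI-1640 + 10% FBS, 2 mM L-glutamine, 0.1 mM non-essential amino acids; 1 × 10^4 cells/well, 24 h at 37 °C, then drug in DMSO or EtOH (<1%) for 72 h. Cells under 50% survival at 100 μM retested over further concentrations for GI50. MTS/PMS read at 490 nm, blank subtracted, versus vehicle wells; quadruplicate or more.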
# [10] = Cytotoxicity against human H520 cells at 100 uM after 72 hrs by Cell Titer 96 Aqueous Non-Radioactive assay; type: functional; conditions: NCI-H520, 72 h, read-out: Inhibition; method in brief: as §1
# [11] = Cytotoxicity against human […]; type: functional
# [12] = system: MOLT-4; assay: Cytotoxicity against human MOLT4 cells; type: functional
# [13] = Inhibition of tubulin polymerization in presence of microtubule-associated proteins at 60 uM
# Method in brief: (§3)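 Tubulin containing MAPs in PME buffer (100 mM PIPES pH 6.9, 2 mM EGTA, 1 mM MgSO4) with GTP and drug in DMSO, tubulin added last; 37 °C, absorbance change at 351 nm over 10 min. Drug concentration varied across runs for delta absorbance versus concentration curves; colchicine standard curves made for each tubulin batch.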
# [14] = system: MCF7; assay: Cytotoxicity against human MCF7 cells at 10 uM after 72 hrs by Cell Titer 96 Aqueous Non-Radioactive assay; type: functional; conditions: MCF7, 72 h, read-out: Inhibition; method in brief: as §1
# [15] = system: PC-3; assay: Cytotoxicity against human PC3 cells after 72 hrs by Cell Titer 96 Aqueous Non-Radioactive assay; type: functional; conditions: PC-3, 72 h; method in brief: as §2
# [16] = system: IGROV-1; assay: Cytotoxicity against human IGROV1 cells; type: functional
# [17] = system: MCF7; assay: Cytotoxicity against human MCF7 cells at 100 uM after 72 hrs by Cell Titer 96 Aqueous Non-Radioactive assay; type: functional; conditions: MCF7, 72 h, read-out: Inhibition; method in brief: as §1
# [18] = system: RPMI-8226; assay: Cytotoxicity against human RPMI8226 cells; type: functional
# [19] = system: PC-3; assay: Cytotoxicity against human PC3 cells at 100 uM after 72 hrs by Cell Titer 96 Aqueous Non-Radioactive assay; type: functional; conditions: PC-3, 72 h, read-out: Inhibition; method in brief: as §1
# [20] = system: LOX IMVI; assay: Cytotoxicity against human LOX IMVI cells; type: functional
# [21] = system: HOP-92; assay: Cytotoxicity against human HOP92 cells; type: functional
# [22] = Cytotoxicity against human HL60 (TB) cells; type: functional; conditions: HL-60
# [23] = system: OVCAR-3; assay: Cytotoxicity against human OVCAR-3 cells; type: functional
# [24] = system: CCRF-CEM; assay: Cytotoxicity against human CCRF-CEM cells; type: functional
# [25] = system: BT-549; assay: Cytotoxicity against human BT549 cells; type: functional
# [26] = system: COLO 205; assay: Cytotoxicity against human COLO205 cells; type: functional
# [27] = Inhibition of tubulin polymerization in presence of microtubule-associated proteins; method in brief: as §3
# [28] = Cell cycle arrest in mouse tsFT210 cells assessed as accumulation at G2/M phase at 100 uM after 18 hrs by flow cytometry; type: functional, cell-based
# Method in brief: (§4)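 Synchronous-culture assay: tsFT210 cells seeded at 1x10^5 cells/mL, preincubated 1 h at 32 °C, then incubated with compound 18 h at 32 °C; morphology checked by microscopy; DNA content by flow cytometry after staining with 50 μg/mL propidium iodide, 0.1% sodium citrate, 0.2% NP-40; nuclei/chromosomes stained with Hoechst 33258 after KCl swelling and Carnoy fixation.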
# [29] = Cell cycle arrest in mouse tsFT210 cells assessed as accumulation at G1 phase at 100 uM after 18 hrs by flow cytometry; type: functional, cell-based; method in brief: as §4
# [30] = system: HT-29; assay: Cytotoxicity against human HT29 cells; type: functional
compound,measurement,setting,value
COc1ccc2c(C[C@@H]3NC(=O)[C@@H]4CCCN4C3=O)cn(C)c2c1,IC50,[1],> 100 µM
COC(=O)/C=C/c1[nH]c2cc(OC)ccc2c1C[C@@H]1NC(=O)[C@@H]2CCCN2C1=O,IC50,[1],> 100 µM
COc1ccc2c(C[C@@H]3NC(=O)[C@@H]4CCCN4C3=O)cn(CC=C(C)C)c2c1,IC50,[1],> 100 µM
COc1ccc2c(C[C@@H]3NC(=O)[C@H](Cc4ccccc4)NC3=O)c(CC=C(C)C)[nH]c2c1,IC50,[1],10 µM
CC(C)=CCc1[nH]c2ccccc2c1C[C@H]1NC(=O)[C@@H]2CCCN2C1=O,percent cell survival relative to vehicle control at 10 µM,[2],97.3%
same,GI50,[3],31.8 µM
same,GI50,[4],45.7 µM
same,percent cell survival relative to vehicle at 10 µM,[5],> 100%
same,GI50,[6],25.4 µM
same,GI50,[7],59.5 µM
same,GI50,[8],20.7 µM
same,GI50,[9],25.9 µM
same,cell survival (% of vehicle control) at 100 µM,[10],76.5%
same,GI50,[11],49.6 µM
same,GI50,[12],34.9 µM
same,inhibition,[13],< 2%
same,cell survival (% of vehicle control) at 10 µM,[14],> 100%
same,GI50,[15],24.8 µM
same,GI50,[16],32.3 µM
same,cell survival (% of vehicle control) at 100 µM,[17],> 100%
same,GI50,[18],18.6 µM
same,percent cell survival at 100 µM,[19],68.5%
same,GI50,[20],17.8 µM
same,GI50,[21],2.94 µM
same,GI50,[22],55.7 µM
same,GI50,[23],28.7 µM
same,GI50,[24],22.2 µM
same,GI50,[25],26.9 µM
same,GI50,[26],39.3 µM
CC(C)=CCc1[nH]c2ccccc2c1C[C@@H]1NC(=O)[C@@H]2CCCN2C1=O [TRYPROSTATIN B],percent cell survival relative to vehicle control at 10 µM,[2],95.5%
same,GI50,[3],56.1 µM
same,GI50,[4],> 100 µM
same,percent cell survival relative to vehicle at 10 µM,[5],77.6%
same,GI50,[6],50.6 µM
same,GI50,[7],> 100 µM
same,GI50,[8],> 100 µM
same,GI50,[9],> 100 µM
same,cell survival (% of vehicle control) at 100 µM,[10],60.5%
same,GI50,[11],> 100 µM
same,GI50,[12],> 100 µM
same,cell survival (% of vehicle control) at 10 µM,[14],88.2%
same,GI50,[15],> 100 µM
same,GI50,[16],> 100 µM
same,cell survival (% of vehicle control) at 100 µM,[17],66.7%
same,GI50,[18],> 100 µM
same,IC50,[27],> 700 µM
same,percent cell survival at 100 µM,[19],68.9%
same,GI50,[20],> 100 µM
same,GI50,[21],43.1 µM
same,GI50,[22],> 100 µM
same,GI50,[23],> 100 µM
same,GI50,[24],> 100 µM
same,GI50,[25],58.2 µM
same,GI50,[26],> 100 µM
C=CCc1[nH]c2cc(OC)ccc2c1C[C@@H]1NC(=O)[C@@H]2CCCN2C1=O,Activity,[28],Active
same,Activity,[29],Active
same,IC50,[1],60 µM
COc1ccc2c(C[C@H]3NC(=O)[C@@H]4CCCN4C3=O)c(CC=C(C)C)[nH]c2c1,percent cell survival relative to vehicle control at 10 µM,[2],> 100%
same,GI50,[3],17.7 µM
same,GI50,[4],27.3 µM
same,percent cell survival relative to vehicle at 10 µM,[5],> 100%
same,GI50,[6],11.3 µM
same,GI50,[7],40 µM
same,GI50,[8],> 50 µM
same,GI50,[9],25.5 µM
same,cell survival (% of vehicle control) at 100 µM,[10],> 100%
same,GI50,[11],13 µM
same,GI50,[12],12.2 µM
same,inhibition,[13],< 2%
same,cell survival (% of vehicle control) at 10 µM,[14],> 100%
same,GI50,[15],21.7 µM
same,GI50,[16],> 50 µM
same,cell survival (% of vehicle control) at 100 µM,[17],> 100%
same,GI50,[18],7.76 µM
same,percent cell survival at 100 µM,[19],> 100%
same,GI50,[20],33.5 µM
same,GI50,[22],35 µM
same,GI50,[23],> 50 µM
same,GI50,[30],16.1 µM
same,GI50,[24],11.9 µM
same,GI50,[25],9.77 µM
same,GI50,[26],12.4 µM
COc1ccc2c(C[C@@H]3NC(=O)[C@@H]4CCCN4C3=O)c(Br)[nH]c2c1,IC50,[1],96 µM
COc1ccc2c(C[C@@H]3NC(=O)[C@H](C(C)C)NC3=O)c[nH]c2c1,IC50,[1],> 100 µM
COc1ccc2c(C[C@@H]3NC(=O)[C@@H]4CCCN4C3=O)c(Cc3ccccc3)[nH]c2c1,IC50,[1],> 100 µM
COc1ccc2c(C[C@@H]3NC(=O)[C@@H]4CCCN4C3=O)c(CC=C(C)C)n(Cc3ccccc3)c2c1,IC50,[1],55 µM
